# Rin1 Abl inh: human Rin1-Abl interaction inhibition. TR-FRET Rin1/Abl binding, biochemical. inhibition, % at 7.35 µM. 0.4% of 360,000 active; in the data active means inhibition above about 5%, passing the limit was not always enough
# Rpn11 block: inhibitors of human proteasome Rpn11. human 26S proteasome, Ub4-pepOG fluorescence polarization; 20S core pre-blocked with epoxomicin. 0.59% of 360,000 active. inhibition, % at 20 µM. AID 588493. O00487;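 active means inhibition at 20 µM, scaled to each plate's controls, above about 33%, limit read from the data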
# HNF4A DNA FP: change in binding of human HNF4 alpha to DNA | HNF4a-FITC DNA binding, fluorescence polarization, 1 h | activity change, % at 10 µM | 0.3% of 360,000 active | AID 1224865; in the data active means activity change above about 30%, passing the limit was not always enough
# TPT1 inh: C. albicans TPT1 enzyme inhibition; recombinant caTPT1, FP RNA substrate dephosphorylation; inhibition, % at 5 µM; 0.81% of 300,000 active; AID 1962;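 active means inhibition above the mean of all tested compounds plus 3 SD, set per screening campaign, cut at about 24% in these data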
# Neddylation inh: cullin neddylation inhibition; P61081+Q13564; TR-FRET cullin neddylation, biochemical; inhibition, % at 25 µM; 0.58% of 360,000 active; in the data active means inhibition above about 36%
# CSN deneddyl inh: CSN deneddylation inhibition | Q92905 | Purified CSN, SCF-Nedd8-OG deneddylation, fluorescence polarization | inhibition, % at 12.5 µM | 0.38% of 360,000 active | AID 651999;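 active means pattern-corrected inhibition above about 35%, with an unprinted fluorescence ratio check between 0.5 and 1.5, limit read from the data, passing the limit was not always enough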
# Target sequence (Q92905 whole entry, looked up, one chain of several): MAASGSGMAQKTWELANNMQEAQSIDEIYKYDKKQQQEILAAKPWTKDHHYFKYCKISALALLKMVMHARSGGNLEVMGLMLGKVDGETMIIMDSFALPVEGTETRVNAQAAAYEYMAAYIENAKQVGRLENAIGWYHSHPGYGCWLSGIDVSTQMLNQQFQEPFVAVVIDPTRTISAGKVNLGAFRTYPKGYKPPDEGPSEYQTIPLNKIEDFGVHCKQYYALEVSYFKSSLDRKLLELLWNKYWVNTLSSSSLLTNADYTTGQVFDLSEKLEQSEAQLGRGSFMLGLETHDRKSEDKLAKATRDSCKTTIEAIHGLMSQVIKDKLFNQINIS
#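 assay system = purified human Csn5 enzyme expressed in HEK293T cells | amount = 0.24 nM enzyme | buffer or medium = Tris/NaCl/DTT buffer, pH 7.5 | reagent = 10 nM SCFSkp2-Nedd8OG | compound = one concentration, 12.5 µM, 0.25% DMSO | times = 90 min reaction at room temperature | signal = FP | read-out basis = % inhibition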
# Neddyl inh conf: cullin neddylation inhibition, confirmation | shares compounds with Neddylation inh | TR-FRET cullin neddylation biochemical assay | calls only at 25 µM | 13% of 1,800 active; in the data active means inhibition above about 40%;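 further: neddylation substrate is the cullin 1 ring ligase complex with SKP2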
# A number is an active result; - = inactive; . = no result given; + = active, no number. Only some compounds are listed: those with a hit (about 2.4% of all), similar ones and a draw of the others.
SMILES,Rin1 Abl inh,Rpn11 block,HNF4A DNA FP,TPT1 inh,Neddylation inh,CSN deneddyl inh,Neddyl inh conf
CNC(=O)c1c(NC(=O)c2ccc(S(=O)(=O)N3CCCCC3C)cc2)sc2c1CCN(C)C2 (stereo not drawn),-,.,-,-,-,-,.
CCNC(=O)NC(=O)C(C)Oc1ccc(Br)cc1Br (stereo not drawn),-,-,-,-,-,-,.
COc1cccc(OCc2cc(C(=O)N(C)CCOc3ccc(C)cc3)no2)c1,-,-,-,-,-,-,.
CCOc1ccc(NC(=O)CN(C)C(=O)c2ccc3c(c2)S(=O)(=O)N=C2CCCCCN23)cc1OCC,-,-,-,.,-,-,.
CCOc1cc(Cl)c(NC(C)=O)cc1OCC,-,-,-,-,-,-,.
O=C(Nc1ccc(F)cc1)c1cccnc1NCCc1ccccc1,-,-,-,-,-,-,.
CCn1cc(C(=O)O)c(=O)c2cc(F)c(N3CCN(C(=O)Nc4ccccc4)CC3)cc21,-,-,-,-,53,-,-
COC(=O)c1sccc1NC(=O)c1ccc(C)cc1,-,-,-,-,-,-,.
CC(C)=CC(=O)Nc1ccc(S(=O)(=O)Nc2ccccn2)cc1,-,-,-,-,-,-,.
O=C(CSc1nc2[nH]ncc2c(=O)[nH]1)Nc1ccc(Cl)c(Cl)c1,-,-,-,-,-,-,.
CC(C)CN(C(=O)C1CCCO1)C1CCS(=O)(=O)C1 (stereo not drawn),-,-,-,-,-,-,.
CN(C)N1C(N)=C(C#N)C(c2cccnc2)C2=C1CCCC2=O (stereo not drawn),-,-,-,-,-,-,.
O=C(Cn1cncn1)c1ccccc1Br,-,-,-,-,-,-,.
N#Cc1c(F)cccc1N1CCOCC1,-,-,-,-,42,-,-
O=C(N/N=C/c1ccc[nH]1)c1ccc(COc2cccc3cccnc23)cc1,-,-,-,-,49,-,.
CCOC(=O)c1ccc(-c2ccc(/C=N/NC(=O)CN(c3ccccc3Cl)S(C)(=O)=O)o2)cc1,-,-,-,-,50.6,-,-
CCc1c(C(=O)N/N=C/c2ccc(OCc3ccc(F)cc3)c(OC)c2)nnn1-c1nonc1N,-,-,-,-,42.9,-,-
CCN(c1ccc(NC(=O)COC(=O)C2CCN(c3ccc(C(F)(F)F)cn3)CC2)cc1)C(C)C,-,-,-,.,-,-,.
COc1ccc(NC(=O)C/C(C)=N/NC(=O)c2cnccn2)cc1,-,-,30.3,-,-,-,.
COc1ccc(NC(=O)NNC(=O)c2ccc3ccccc3c2O)cc1OC,-,-,-,-,35,-,-
O=C(COc1ccc2c3c(c(=O)oc2c1)CCC3)NCCN1CCOCC1,-,-,-,-,-,-,.
CCN(CC)CCN1C(=O)C2C(C(=O)Nc3cccc(C)c3)C3C=CC2(O3)C1C(=O)NC1CCCC(C)C1C (stereo not drawn),-,-,-,-,-,-,.
CC(=O)c1ccc2c(c1)c(C#N)c1ccccc1[n+]2[O-],-,-,-,.,41,-,+
CCOC(=O)C1=NN(c2ccc(C)cc2)CC1C(=O)OC (stereo not drawn),-,-,-,-,39,-,-
CCCc1c(C(=O)N/N=C/c2ccc3c(c2)OCO3)nnn1-c1nonc1N,-,-,-,.,41.8,-,-
SMILES,Rin1 Abl inh,Rpn11 block,HNF4A DNA FP,TPT1 inh,Neddylation inh,CSN deneddyl inh,Neddyl inh conf
Cc1ccc(-c2c(C(=O)N/N=C/c3ccc(OC(C)C)cc3)nnn2-c2nonc2N)cc1,-,-,-,-,45.4,-,-
COc1ccc(OCC(=O)N/N=C/c2ccc(N(C)C)cc2)cc1,-,-,-,-,44.8,-,+
CC(=O)Nc1ccc(C(=O)COC(=O)CCN2C(=O)C3CC=CCC3C2=O)cc1 (stereo not drawn),-,-,-,-,57.8,-,-
O=c1cc(-c2ccc(O)cc2)oc2ccccc12,-,-,-,-,.,-,.
O=C(O)c1ccc(/C=N/NC(=O)c2ccc(CN3c4cccc5cccc(c45)S3(=O)=O)cc2)cc1,-,-,-,-,50.7,-,+
CN(C)c1ccc(-c2nc3cnccn3c2Nc2ccc3c(c2)OCCO3)cc1,-,-,-,-,46,-,.
